Data published in ChEMBL document CHEMBL1131202, “Alkyl esters of camptothecin and 9-nitrocamptothecin: synthesis, in vitro pharmacokinetics, toxicity, and antitumor activity” (1998).

How the values were obtained:
Type in all cases: functional
[1] = In vitro determination of lactone level in human plasma after administration of compound at 0 hour
Summary of the method: (§1)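 Drug (500 ng, in methanol) added to 1 mL of human or mouse plasma and incubated at 37 °C. 100-µL aliquots taken at 0.5–6 h. Analysis by C-8 HPLC (30% acetonitrile/water/0.1% acetic acid) with fluorescence at 347/418 nm. Percent lactone: lactone/total drug for the parent; drug at each time relative to t = 0 for the ester.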

[2] = In vitro determination of lactone level in human plasma after administration of compound at 1 hour; summary of the method: as §1
[3] = In vitro determination of lactone level in human plasma after administration of compound at 6 hour; summary of the method: as §1
[4] = test system: Mus musculus; assay: In vitro determination of lactone level in mouse plasma after administration of compound at 0 hour; summary of the method: as §1
[5] = test system: Mus musculus; assay: In vitro determination of lactone level in mouse plasma after administration of compound at 1 hour; summary of the method: as §1
[6] = In vitro determination of lactone level in human plasma after administration of compound at 2 hour; summary of the method: as §1
[7] = In vitro determination of lactone level in human plasma after administration of compound at 4 hour; summary of the method: as §1
[8] = test system: Mus musculus; assay: Change in the body weight of mice during the test time period after 34 days at a dose of 7 mg/kg
[9] = test system: Mus musculus; assay: Change in the body weight of mice during the test time period after 21 days at a dose of 5 mg/kg
[10] = test system: Mus musculus; assay: Change in the body weight of mice during the test time period after 21 days at a dose of 6 mg/kg
[11] = test system: Mus musculus; assay: Change in the body weight of mice during the test time period after 21 days at a dose of 7 mg/kg
[12] = test system: Mus musculus; assay: Change in the body weight of mice during the test time period after 21 days at a dose of 8 mg/kg
[13] = test system: Mus musculus; assay: Change in the body weight of mice during the test time period after 27 days at a dose of 5 mg/kg
[14] = test system: Mus musculus; assay: Change in the body weight of mice during the test time period after 27 days at a dose of 6 mg/kg
[15] = test system: Mus musculus; assay: Change in the body weight of mice during the test time period after 27 days at a dose of 7 mg/kg
[16] = test system: Mus musculus; assay: Change in the body weight of mice during the test time period after 27 days at a dose of 8 mg/kg
[17] = test system: Mus musculus; assay: Change in the body weight of mice during the test time period after 34 days at a dose of 5 mg/kg
[18] = test system: Mus musculus; assay: Change in the body weight of mice during the test time period after 34 days at a dose of 6 mg/kg
[19] = test system: Mus musculus; assay: Change in the body weight of mice during the test time period after 34 days at a dose of 8 mg/kg
[20] = test system: Mus musculus; assay: Change in the body weight of mice during the test time period after 41 days at a dose of 5 mg/kg
[21] = test system: Mus musculus; assay: Change in the body weight of mice during the test time period after 41 days at a dose of 6 mg/kg
[22] = test system: Mus musculus; assay: Change in the body weight of mice during the test time period after 41 days at a dose of 7 mg/kg
[23] = test system: Mus musculus; assay: Change in the body weight of mice during the test time period after 41 days at a dose of 8 mg/kg
[24] = test system: Mus musculus; assay: Change in the body weight of mice during the test time period after 48 days at a dose of 5 mg/kg
[25] = test system: Mus musculus; assay: Change in the body weight of mice during the test time period after 48 days at a dose of 6 mg/kg
[26] = test system: Mus musculus; assay: Change in the body weight of mice during the test time period after 48 days at a dose of 7 mg/kg
[27] = test system: Mus musculus; assay: Change in the body weight of mice during the test time period after 48 days at a dose of 8 mg/kg
[28] = test system: Mus musculus; assay: Change in the body weight of mice during the test time period after 56 days at a dose of 5 mg/kg
[29] = test system: Mus musculus; assay: Change in the body weight of mice during the test time period after 56 days at a dose of 6 mg/kg
[30] = test system: Mus musculus; assay: Change in the body weight of mice during the test time period after 56 days at a dose of 7 mg/kg
[31] = test system: Mus musculus; assay: Change in the body weight of mice during the test time period after 56 days at a dose of 8 mg/kg
[32] = test system: Mus musculus; assay: In vitro determination of lactone level in mouse plasma after administration of compound at 6 hour; summary of the method: as §1
[33] = test system: Mus musculus; assay: In vitro determination of lactone level in mouse plasma after administration of compound at 2 hour; summary of the method: as §1
[34] = test system: Mus musculus; assay: In vitro determination of lactone level in mouse plasma after administration of compound at 4 hour; summary of the method: as §1
[35] = test system: Mus musculus; assay: In vitro determination of tlactone level in mouse plasma after administration of compound at 0 hour
Summary of the method: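 Mouse plasma (1 mL) was spiked with 500 ng drug in methanol and incubated at 37 °C, with aliquots taken over time starting at t = 0 h. Percent lactone was derived by reverse-phase C-8 HPLC with fluorescence detection and peak-area integration. For parent camptothecins it was lactone/total drug; for esters it was drug at each time point/drug at t = 0 h.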

CC[C@@]1(O)C(=O)OCc2c1cc1n(c2=O)Cc2cc3c([N+](=O)[O-])cccc3nc2-1 [RUBITECAN] showed a Lactone [1] of 100%, a Lactone [2] of 7% and a Lactone [3] of 0%. It also gave a Lactone [4] of 100% and a Lactone [5] of 30%.

For CCC(=O)O[C@]1(CC)C(=O)OCc2c1cc1n(c2=O)Cc2cc3ccccc3nc2-1 [CAMPTOTHECIN-20-O-PROPIONATE], the Lactone [1] was 100%, the Lactone [2] was 86% and the Lactone [6] was 77%. The Lactone [7] was 68%, the Lactone [3] was 56% and the Body weight [8] was 30.6 g. For the same compound, the Body weight [9] was 33 g, the Body weight [10] was 32.9 g and the Body weight [11] was 30.8 g. It also gave a Body weight [12] of 32.9 g, a Body weight [13] of 33.7 g and a Body weight [14] of 33.4 g. For the same compound, the Body weight [15] was 31.7 g, the Body weight [16] was 34.1 g and the Body weight [17] was 34.4 g. For the same compound, the Body weight [18] was 33.8 g, the Body weight [19] was 34 g and the Body weight [20] was 33.5 g. It also gave a Body weight [21] of 33.5 g, a Body weight [22] of 31.1 g and a Body weight [23] of 33.4 g. The Body weight [24] was 32.9 g, the Body weight [25] was 34 g and the Body weight [26] was 31.6 g. For the same compound, the Body weight [27] was 33.9 g, the Body weight [28] was 33.2 g and the Body weight [29] was 32.2 g. The Body weight [30] was 31.5 g, the Body weight [31] was 33.2 g and the Lactone [4] was 100%. For the same compound, the Lactone [5] was 97.5% and the Lactone [32] was 85%.

Work on CC[C@@]1(O)C(=O)OCc2c1cc1n(c2=O)Cc2cc3ccccc3nc2-1 [CAMPTOTHECIN] yielded a Lactone [1] of 100%, a Lactone [2] of 12% and a Lactone [6] of 0.5%. The Lactone [7] was 0%, the Lactone [3] was 0% and the Lactone [5] was 42%. The Lactone [33] was 35%, the Lactone [34] was 18% and the Lactone [32] was 18%. The Lactone [35] was 100%.

In the case of CCC(=O)O[C@]1(CC)C(=O)OCc2c1cc1n(c2=O)Cc2cc3c([N+](=O)[O-])cccc3nc2-1, the Lactone [1] is reported as 100%, the Lactone [2] is reported as 93.7% and the Lactone [3] is reported as 64.4%. The Lactone [4] was 100%, the Lactone [5] was 97.7% and the Lactone [32] was 84.3%.
